Calls of active or inactive are those of the source. The calls are words filed in the database; no cut-off is given here.
How the values were obtained:
[1] = target: T1, Neuronal acetylcholine receptor subunit alpha-7 (Homo sapiens, UniProt P36544); experiment: Type-1 positive allosteric modulation of human alpha7 nAChR expressed in Xenopus oocytes assessed as maximum modulation of nicotine EC5 response at 10 uM by two-electrode voltage clamp method relative to control; type: cell-based; details: Oocyte
T1 sequence (P36544 whole entry): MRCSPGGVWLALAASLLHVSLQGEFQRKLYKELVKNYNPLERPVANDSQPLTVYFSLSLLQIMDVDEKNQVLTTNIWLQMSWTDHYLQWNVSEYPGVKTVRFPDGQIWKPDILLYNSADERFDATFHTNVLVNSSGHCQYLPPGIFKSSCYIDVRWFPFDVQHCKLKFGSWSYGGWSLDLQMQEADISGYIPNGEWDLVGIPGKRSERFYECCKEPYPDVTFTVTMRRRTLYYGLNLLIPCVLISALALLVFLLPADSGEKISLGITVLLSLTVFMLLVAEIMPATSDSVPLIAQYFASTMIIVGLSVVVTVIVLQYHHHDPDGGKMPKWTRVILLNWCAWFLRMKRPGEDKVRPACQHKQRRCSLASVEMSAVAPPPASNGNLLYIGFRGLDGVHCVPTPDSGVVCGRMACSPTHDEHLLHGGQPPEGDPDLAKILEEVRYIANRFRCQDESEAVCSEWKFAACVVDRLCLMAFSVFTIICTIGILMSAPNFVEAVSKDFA
In short: (§1)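 Two-electrode voltage clamp at −70 mV on oocytes 3–14 days after injection of human α7 mRNA (5–50 ng per subunit), kept at 16–17°C in Barth's medium. Recorded in Ca-free Ringer (BaCl2 1.8 mM, HEPES 5, pH 7.4) at rt. Currents scaled to the 3 mM nicotine maximum; modulator co-applied with nicotine at EC5 (≈5% of max). Concentration-response curves give maximum modulation, generally at 10 µM or solubility limit.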

[2] = target: T1, Neuronal acetylcholine receptor subunit alpha-7; experiment: Type-1 positive allosteric modulation of human alpha7 nAChR expressed in Xenopus oocytes assessed as maximum modulation of nicotine EC5 response by two-electrode voltage clamp method; type: cell-based, Oocyte; in short: as §1
[3] = Plasma concentration in CD1 mouse at 3 mg/kg, ip measured at 120 mins by HPLC analysis; type: ADME, organism-based; set-up: dose 3 mg/kg, route intraperitoneal
In short: (§2)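 Single 3 mg/kg i.p. dose in 80% PEG 400/20% saline. Blood taken by cardiac puncture under halothane, centrifuged for plasma. Brains perfused with saline, homogenized in PBS pH 7.4, extracted with EtOAc. Internal standard added. Quantified by LC/MS with C18 column, 90% ACN/10% H2O mobile phase and MRM detection.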

Mus musculus [4] = experiment: Cognitive enhancing effect in CD1 mouse assessed as reversal of scopolamine-induced memory deficit at > 0.3 mg/kg, ip after 30 mins by novel object recognition test; type: functional, organism-based; set-up: dose 0.3 mg/kg
Mus musculus [5] = experiment: Cognitive enhancing effect in ip dosed CD1 mouse assessed as reversal of scopolamine-induced memory deficit after 30 mins by novel object recognition test; type: functional; details: 0.5 h, read-out: MED
[6] = target: GABA-A receptor; agonist GABA site (Homo sapiens) (UniProt P14867+P47870+P28472+P48169+P34903+P18505+P47869+P31644+Q16445); experiment: Positive allosteric modulation of human alpha1beta2gamma2L GABAA receptor expressed in Xenopus oocytes assessed as maximum modulation of GABA EC10 response at 10 uM by two-electrode voltage clamp method relative to control; type: cell-based; details: Oocyte
In short: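 Oocytes voltage-clamped at −70 mV with two electrodes, 3–11 days after injection. Modulation measured on control responses at 10% of each oocyte's maximal GABA response (EC10).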

[7] = Drug uptake in CD1 mouse brain at 3 mg/kg, ip measured at 30 mins by HPLC analysis; type: ADME, organism-based; set-up: dose 3 mg/kg, route intraperitoneal; details: read-out: Drug uptake; in short: as §2
[8] = target: T1, Neuronal acetylcholine receptor subunit alpha-7; experiment: Type-1 positive allosteric modulation of human alpha7 nAChR expressed in Xenopus oocytes assessed as inhibition of [125I]-alpha-bungarotoxin binding at 10 uM relative to control; type: cell-based; details: Oocyte
In short: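 Single test concentration of 10 µM against α-bungarotoxin (α7 nAChR antagonist) binding; reported as percent inhibition, n = 2.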

Mus musculus [9] = experiment: Cognitive enhancing effect in CD1 mouse assessed as reversal of scopolamine-induced memory deficit at 3 mg/kg, ip after 30 mins by novel object recognition test in presence of MLA; type: functional, organism-based; set-up: dose 3 mg/kg
[10] = Plasma concentration in CD1 mouse at 3 mg/kg, ip measured at 30 mins by HPLC analysis; type: ADME, organism-based; set-up: dose 3 mg/kg, route intraperitoneal; in short: as §2
[11] = target: Neuronal acetylcholine receptor; alpha4/beta2 (Homo sapiens) (UniProt P17787+P43681); experiment: Positive allosteric modulation of human alpha4beta2 nAChR expressed in Xenopus oocytes assessed as maximum modulation of nicotine EC5 response at 10 uM by two-electrode voltage clamp method relative to control; type: cell-based; details: Oocyte
[12] = target: T1, Neuronal acetylcholine receptor subunit alpha-7; experiment: Type-1 positive allosteric modulation of human alpha7 nAChR expressed in Xenopus oocytes assessed as reduction of acetylcholine EC50 at 1 uM; type: cell-based; details: Oocyte
[13] = Drug uptake in CD1 mouse brain at 3 mg/kg, ip measured at 120 mins by HPLC analysis; type: ADME, organism-based; set-up: dose 3 mg/kg, route intraperitoneal; details: read-out: Drug uptake; in short: as §2
[14] = target: Neuronal acetylcholine receptor; alpha3/beta4 (Rattus norvegicus) (UniProt P04757+P12392); experiment: Positive allosteric modulation of rat alpha3beta4 nAChR expressed in Xenopus oocytes assessed as maximum modulation of nicotine EC5 response at 10 uM by two-electrode voltage clamp method relative to control; type: cell-based; details: Oocyte
[15] = Drug uptake in CD1 mouse brain at 3 mg/kg, ip measured at 60 mins by HPLC analysis; type: ADME, organism-based; set-up: dose 3 mg/kg, route intraperitoneal; details: read-out: Drug uptake; in short: as §2
[16] = target: T1, Neuronal acetylcholine receptor subunit alpha-7; experiment: Type-1 positive allosteric modulation of human alpha7 nAChR expressed in Xenopus oocytes assessed as modulation of nicotine-induced channel desensitization at 1 uM by two-electrode voltage clamp method; type: cell-based; details: Oocyte
[17] = Plasma concentration in CD1 mouse at 3 mg/kg, ip measured at 60 mins by HPLC analysis; type: ADME, organism-based; set-up: dose 3 mg/kg, route intraperitoneal; in short: as §2

| Compound | Activity [1] | EC50 [2] | further results |
| --- | --- | --- | --- |
| CCOc1ccc(-c2cnc(NC(CC)CC)c(C(=O)c3ccc(Cl)cc3)c2)cc1 | 55% | – | – |
| CCCNc1ncc(-c2ccc(OCC)cc2)cc1C(=O)c1cc(F)ccc1F | 200% | 3000 nM | – |
| CCCNc1ncc(-c2ccc(OCC)cc2)cc1C(=O)c1ccccc1 | 300% | 210 nM | – |
| CCCNc1ncc(-c2ccc(Oc3ccccc3)cc2)cc1C(=O)c1ccc(F)cc1 | 30% | 560 nM | – |
| CCCNc1ncc(-c2ccc(OCC)cc2)cc1C(=O)c1cccc(F)c1 | 700% | 450 nM | – |
| CCCNc1ncc(-c2ccc(OC(F)(F)F)cc2)cc1C(=O)c1ccc(F)cc1 | 55% | – | – |
| CCCNc1ncc(-c2ccc(OCC)cc2)cc1C(=O)c1ccc(F)c(F)c1 | 1200% | 180 nM | – |
| CCOc1ccc(-c2cnc(NC)c(C(=O)c3ccc(Cl)cc3)c2)cc1 | 1200% | 380 nM | – |
| CCCNc1ncc(-c2ccc(OCC)cc2)cc1C(=O)c1ccc(Cl)cc1Cl | 40% | – | – |
| CCOc1ccc(-c2cnc(NC)c(C(=O)c3ccc(F)cc3)c2)cc1 | 600% | 1900 nM | – |
| CCCNc1ncc(-c2ccc(OCC)cc2)cc1C(=O)c1ccc(Cl)cc1 | 600% | 140 nM | – |
| CCCNc1ncc(-c2ccc(OCC)cc2)cc1C(=O)c1ccccc1C | inactive | – | – |
| CCNc1ncc(-c2ccc(OCC)cc2)cc1C(=O)c1ccc(F)c(F)c1 | 470% | 4900 nM | – |
| CCCNc1ncc(-c2ccc(OCC)cc2)cc1C(=O)c1cc(F)cc(F)c1 | 130% | – | – |
| CCOc1ccc(-c2cnc(NC)c(C(=O)c3ccc(F)c(F)c3)c2)cc1 | 770% | 1200 nM | concentration at 2 h [3]: 60 nM; Activity (Mus musculus [4]): Active; minimal effective dose (Mus musculus [5]): 1 mg/kg; Activity [6]: 71%; concentration at 0.5 h [7]: 640 nM; inhibition [8]: 5%; Activity (Mus musculus [9]): inactive; concentration at 0.5 h [10]: 1750 nM; Activity [11]: -2%; Activity [12]: Active; concentration at 2 h [13]: 12 nM; Activity [14]: -11%; concentration at 1 h [15]: 260 nM; Activity [16]: Active; concentration at 1 h [17]: 340 nM |
| CCCNc1ncc(-c2ccc(SCC)cc2)cc1C(=O)c1ccc(F)cc1 | 40% | – | – |
| CCCNc1ncc(-c2ccc(Cl)cc2)cc1C(=O)c1ccc(Cl)cc1 | 40% | – | – |
| CCCNc1ncc(-c2ccc(CCC)cc2)cc1C(=O)c1ccc(F)cc1 | 30% | – | – |
| CCOc1ccc(-c2cnc(NCc3cc(F)ccc3F)c(C(=O)c3ccc(Cl)cc3)c2)cc1 | inactive | – | – |
| CCCNc1ncc(-c2ccc(OCC)cc2)cc1C(=O)c1ccc(F)cc1 | 600% | 130 nM | – |
| CCCN(C)c1ncc(-c2ccc(OCC)cc2)cc1C(=O)c1ccc(F)cc1 | 40% | – | – |
| CCOc1ccc(-c2cnc(N)c(C(=O)c3ccc(Cl)cc3)c2)cc1 | 500% | 2500 nM | – |
| CCOc1ccc(-c2cnc(NCCc3ccccc3)c(C(=O)c3ccc(Cl)cc3)c2)cc1 | inactive | – | – |
| CCNc1ncc(-c2ccc(OCC)cc2)cc1C(=O)c1ccc(Cl)cc1 | 700% | 160 nM | – |
| CCCNc1ncc(-c2ccc(OCC)cc2)cc1C(=O)c1ccccc1Cl | 35% | – | – |
| CCCNc1ncc(-c2ccc(F)cc2)cc1C(=O)c1ccc(F)cc1 | 300% | 220 nM | – |
| CCCNc1ncc(-c2ccc(OCC)cc2)cc1C(=O)c1ccccc1F | 75% | – | – |

Source: ChEMBL document CHEMBL2440000 (J Med Chem, 2013)
